The source of these data is ChEMBL document CHEMBL2321763, “The role of the acidity of N-heteroaryl sulfonamides as inhibitors of bcl-2 family protein-protein interactions” (ACS Med Chem Lett, 2013).

Converted amounts (≈) assume the structure as drawn.

In data set [1] the target is Bcl-2-like protein 1 (Homo sapiens, UniProt Q07817). The data set is described as follows: Inhibition of Bcl-xL/BAK (unknown origin) interaction.
Data set [2] has as its target T1, Apoptosis regulator Bcl-2 (Homo sapiens, UniProt P10415). Description: Binding affinity to Bcl-2 (unknown origin) by surface plasmon resonance analysis. For orientation: Surface plasmon resonance follows binding to a sensor surface in real time, without labels.
Data set [3] deals with Rattus norvegicus. Description: AUC in Sprague-Dawley rat at 1 mg/kg, iv. Also on record: dose 1 mg/kg, route intravenous. It counts as ADME, organism-based, Plasma. The conditions noted are these: in vivo. In short, it runs like this:
(§1)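 Rats got a single 1 mg/kg iv dose for plasma clearance, AUC and Vdss, and a 10 mg/kg po dose for oral bioavailability (%F). The vehicle was a solution of either 10% PG, 5% cremophor EL and 85% citrate buffer, or 10% PG, Solutol and 40% water for injection.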

The target in data set [4] is T1, Apoptosis regulator Bcl-2. The data set is described as follows: Inhibition of Bcl-2/biotinylated BAK (unknown origin) interaction incubated for 1 hr by surface plasmon resonance analysis.
Data set [5] can be described thus: Clearance in Sprague-Dawley rat plasma at 1 mg/kg, iv. The format is ADME, organism-based. Also on record: dose 1 mg/kg, route intravenous. In short, it runs like this:
as §1

A short description of data set [6]: Oral bioavailability in Sprague-Dawley rat at 10 mg/kg. The following applies: in vivo. The format is ADME, organism-based. In short, it runs like this:
as §1

The nature of data set [7]: Volume of distribution at steady state in Sprague-Dawley rat at 1 mg/kg, iv and 10 mg/kg, po. The format is ADME, organism-based. The conditions noted are these: in vivo, read-out: Vdss. In outline:
as §1

For data set [8], the system named is Toledo. Description: Induction of apoptosis in human Toledo cells. It counts as functional. The conditions noted are these: read-out: LD50 (the source's name).
Data set [9] can be described thus: Solubility of compound in fasted state simulated intestinal fluid.
Data set [10] is described as follows: Ratio of compound solubility to ABT-737 solubility in fasted state simulated intestinal fluid. It counts as physicochemical. The conditions noted are these: simulated gi fluid.

T1 sequence (P10415 whole entry): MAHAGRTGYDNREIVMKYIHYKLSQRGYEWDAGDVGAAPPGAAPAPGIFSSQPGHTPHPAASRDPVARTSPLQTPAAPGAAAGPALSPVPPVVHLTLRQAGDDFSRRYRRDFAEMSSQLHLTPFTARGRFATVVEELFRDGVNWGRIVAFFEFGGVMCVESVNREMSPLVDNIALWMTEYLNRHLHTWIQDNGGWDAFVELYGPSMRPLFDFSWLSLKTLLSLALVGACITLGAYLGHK
Bcl-2-like protein 1, sequence (Q07817 whole entry): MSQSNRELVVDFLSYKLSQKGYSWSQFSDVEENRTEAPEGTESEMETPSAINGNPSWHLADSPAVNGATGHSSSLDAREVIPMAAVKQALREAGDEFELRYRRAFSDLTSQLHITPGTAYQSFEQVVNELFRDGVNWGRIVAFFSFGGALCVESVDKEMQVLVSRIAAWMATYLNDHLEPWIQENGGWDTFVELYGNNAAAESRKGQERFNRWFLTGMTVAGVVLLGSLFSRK

What is called IC50 is the midpoint of a concentration-inhibition curve. The Kd is the concentration at which binding is half-saturated. Higher therefore signals a looser complex. A word on the clearance: it is a measure of how efficiently the substance is removed, as volume per time. High values mean a high capacity for elimination, low ones a low capacity for elimination. As a reminder, the bioavailability is dose-corrected exposure relative to a reference, in per cent. In general, solubility refers to the dissolved amount per volume that the medium holds. A higher solubility goes with a readily soluble substance. In the case of `CN(C)CC[C@H](CSc1ccccc1)Nc1ccc(S(=O)(=O)Nc2ncnc3c2CCN(C2CCN(Cc4ccccc4-c4ccc(Cl)cc4)CC2)C3)cc1S(=O)(=O)C(F)(F)F`, the values for the concentration for half-maximal inhibition (IC50) in data set [1] and in data set [4] were 24 nM and 19 nM, respectively. In addition, in [2], the equilibrium dissociation constant (Kd) worked out at 7 nM. The AUC in [3] worked out at 0.232 µM·h. This compound registered a clearance in [5] of 68 mL/min/kg. The same compound gave a bioavailability in data set [6] of under 5%. Also, the Vd in data set [7] came to 8.6 L/kg. Further, the CC50 in data set [8] came out at 298 nM. Besides, the concentration in solution in data set [9] (solubility) came to 64 µM (≈ 59.4 µg/mL).

For the compound `CN(C)CC[C@H](CSc1ccccc1)Nc1ccc(S(=O)(=O)Nc2ncnc3c2CCN(C2CCN(Cc4cc(F)ccc4-c4ccc(Cl)cc4)CC2)C3=O)cc1S(=O)(=O)C(F)(F)F`, the IC50 in [1] stood at 22 nM; in data set [4] it was 142 nM. This compound also showed a Kd in [2] of 104 nM. The CC50 in [8] was over 30000 nM. The compound further came in with a solubility in [9] of 63 µM (≈ 60.5 µg/mL).

In [2], `CN(C)CC[C@H](CSc1ccccc1)Nc1ccc(S(=O)(=O)Nc2nnc3n2CCN(C2CCN(Cc4ccccc4-c4ccc(Cl)cc4)CC2)CC3)cc1S(=O)(=O)C(F)(F)F` returned a Kd of 5 nM. For the same compound, half-maximal inhibition in [4] (IC50) was put at 25 nM. Besides, the CC50 in [8] turned out to be 3470 nM. Moreover, the concentration in solution in data set [9] (solubility) was 87 µM (≈ 81 µg/mL).

Consider `CN(C)CC[C@H](CSc1ccccc1)Nc1ccc(S(=O)(=O)Nc2nc(C(F)(F)F)nc3c2CCN(C2CCN(Cc4ccccc4-c4ccc(Cl)cc4)CC2)C3)cc1S(=O)(=O)C(F)(F)F`, for which the IC50 in [1] was determined as 62 nM; in data set [4] it was 46 nM. Binding in data set [2] was put at a Kd of 10 nM. In addition, in data set [8], the CC50 amounted to 3900 nM. In [9], this compound had a solubility of 36 µM (≈ 35.9 µg/mL).

For `CN(C)CC[C@H](CSc1ccccc1)Nc1ccc(S(=O)(=O)NC2=NS(=O)(=O)c3cc(N4CCN(Cc5ccccc5-c5ccc(Cl)cc5)CC4)ccc32)cc1[N+](=O)[O-]`, the Kd in [2] was 14 nM. The compound also gave an AUC in [3] of 761 nmol/h. In [4], the midpoint of inhibition, the IC50, lay at 17 nM. The compound further came in with a clearance in data set [5] of 25 mL/min/kg. The Vd in [7] amounted to 0.09 L/kg. Besides, the CC50 in data set [8] was over 30000 nM. The compound further returned a solubility in [9] of under 5 µM.

In data set [4], `CN(C)CC[C@H](CSc1ccccc1)Nc1ccc(S(=O)(=O)Nc2cccc3cc(N4CCN(Cc5ccccc5-c5ccc(Cl)cc5)CC4)cnc23)cc1[N+](=O)[O-]` showed an IC50 of 68 nM. In [8], the CC50 is 3950 nM. For the same compound, the solubility in data set [9] is 44 µM (≈ 36.8 µg/mL).

`O=[N+]([O-])c1cc(S(=O)(=O)Nc2cccc3cc(N4CCN(Cc5ccccc5-c5ccc(Cl)cc5)CC4)ccc23)ccc1N[C@H](CCN1CCOCC1)CSc1ccccc1`: the IC50 in [4] is over 4000 nM. For the same compound, the CC50 in [8] is over 30000 nM.

On to `CN(C)CC[C@H](CSc1ccccc1)Nc1ccc(S(=O)(=O)Nc2nnc3cc(N4CCN(Cc5ccccc5-c5ccc(Cl)cc5)CC4)cnn23)cc1[N+](=O)[O-]`, for which the Ratio in [10] is recorded as 4. Besides, the Kd in data set [2] was determined as 8 nM. The same compound had an IC50 in data set [4] of 25 nM. In data set [8], the CC50 was 4800 nM. This compound had a solubility in [9] of 31 µM (≈ 25.7 µg/mL).

As to `CN(C)CC[C@H](CSc1ccccc1)Nc1ccc(S(=O)(=O)Nc2ncnc3c2CCN(C2CCN(Cc4cc(F)ccc4-c4ccc(Cl)cc4)CC2)C3)cc1S(=O)(=O)C(F)(F)F`, the half-inhibitory concentration (IC50) in data set [1] was found to be 74 nM; in data set [4] it was 33 nM. The same compound displayed a Kd in data set [2] of 3 nM. In data set [8], the CC50 amounted to 197 nM. Also, in [9], the solubility is 25 µM (≈ 23.7 µg/mL).

In data set [4], `CN(C)CC[C@H](CSc1ccccc1)Nc1ccc(S(=O)(=O)Nc2nn(C)c3nc(N4CCN(Cc5ccccc5-c5ccc(Cl)cc5)CC4)ncc23)cc1[N+](=O)[O-]` registered an IC50 of 8500 nM. Moreover, the CC50 in data set [8] is over 30000 nM.

`CN(C)CC[C@H](CSc1ccccc1)Nc1ccc(S(=O)(=O)NC(=O)c2ccc(N3CCN(Cc4ccccc4-c4ccc(Cl)cc4)CC3)cc2)cc1[N+](=O)[O-]` [ABT 737]: in [8], the CC50 is 60 nM. Also, the solubility in data set [9] is 7 µM (≈ 5.69 µg/mL).

Compound `O=S(=O)(Nc1nnc2n1CCN(C1CCN(Cc3ccccc3-c3ccc(Cl)cc3)CC1)C2)c1ccc(N[C@H](CCN2CCOCC2)CSc2ccccc2)c(S(=O)(=O)C(F)(F)F)c1` gave an IC50 in data set [4] of 317 nM. Further, the CC50 in data set [8] was determined as 15900 nM. In data set [9], the concentration in solution (solubility) came to 9 µM (≈ 8.64 µg/mL).

Turning to `CN(C)CC[C@H](CSc1ccccc1)Nc1ccc(S(=O)(=O)Nc2nc(Cl)nc3c2CCN(C2CCN(Cc4ccccc4-c4ccc(Cl)cc4)CC2)C3)cc1S(=O)(=O)C(F)(F)F`, the IC50 in data set [1] turned out to be 20 nM; in data set [4], 32 nM. The Kd in data set [2] came out at 17 nM. The CC50 in data set [8] is 5370 nM. The solubility in data set [9] was 22 µM (≈ 21.2 µg/mL).

In turn, `CC(c1ccccc1-c1ccc(Cl)cc1)N1CCC(N2CCc3c(ncnc3NS(=O)(=O)c3ccc(N[C@H](CCN(C)C)CSc4ccccc4)c(S(=O)(=O)C(F)(F)F)c3)C2)CC1` (some centres not stated) yielded an IC50 in [1] of 115 nM. In data set [2], binding was put at a Kd of 2 nM. The same compound came in with an AUC in data set [3] of 0.19 µM·h. Moreover, the clearance in data set [5] was determined as 89 mL/min/kg. Besides, in data set [7], the Vd was 5.28 L/kg. In data set [8], the CC50 stood at 113 nM. In addition, in data set [9], the solubility was 31 µM (≈ 29.2 µg/mL).

As for `O=S(=O)(Nc1ncnc2c1CN(C1CCN(Cc3ccccc3-c3ccc(Cl)cc3)CC1)C2)c1ccc(N[C@H](CCN2CCOCC2)CSc2ccccc2)c(S(=O)(=O)C(F)(F)F)c1`, 740 nM corresponded to half-maximal inhibition in [4] (IC50). The CC50 in [8] worked out at 107000 nM. In [9], this compound registered a solubility of 70 µM (≈ 67 µg/mL).
